Experimental findings from ChEMBL document CHEMBL1629601, “In vitro susceptibility of field isolates of Leishmania donovani to Miltefosine and amphotericin B: correlation with sodium antimony gluconate susceptibility and implications for treatment in areas of endemicity” (2009) are described below.

Assay type in all cases: functional
For experiment [1], the system named is Leishmania donovani. As to the kind of experiment: Antimicrobial activity against Leishmania donovani K498 promastigote. The following applies: read-out: ED50 (the source's name).
Experiment [2] relates to Leishmania donovani. Description: Decrease in LdRoS3 gene expression in Leishmania donovani K429 by RT-PCR method. The method in brief: (§1)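 VL field isolates of L. donovani. Transcript levels of LdMT or LdRos3 were measured by real-time RT-PCR with SYBR green and analysed by the 2−ΔΔCt method. The expression index is the ratio of gene expression to that of the standard L. donovani strain LdAG83, and a decrease is relative to LdAG83. Values are means of three independent experiments.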

Experiment [3] deals with Leishmania donovani. As to the kind of experiment: Decrease in LdRoS3 gene expression in Leishmania donovani K133 by RT-PCR method. The method in brief: as §1
Experiment [4] concerns Leishmania donovani. As to the kind of experiment: Decrease in LdRoS3 gene expression in Leishmania donovani K132 by RT-PCR method. The method in brief: as §1
Experiment [5] has as its system Leishmania donovani. Description: Decrease in LdMT gene expression in Leishmania donovani K417 by RT-PCR method. The method in brief:
as §1

The test system of experiment [6] is Leishmania donovani. As to the kind of experiment: Antimicrobial activity against Leishmania donovani K429 promastigote. The following applies: read-out: ED50 (the source's name).
The test system of experiment [7] is Leishmania donovani. Description: Decrease in LdMT gene expression in Leishmania donovani K498 by RT-PCR method. The method in brief: as §1
For experiment [8], the system named is Leishmania donovani. Description: Decrease in LdRoS3 gene expression in Leishmania donovani K498 by RT-PCR method. The method in brief: as §1
Experiment [9] deals with Leishmania donovani. Description: Antimicrobial activity against Leishmania donovani K132 promastigote. The following applies: read-out: ED50 (the source's name).
Experiment [10] relates to Leishmania donovani. As to the kind of experiment: Antimicrobial activity against Leishmania donovani K516 amastigote. The following applies: read-out: ED50 (the source's name).
The subject of experiment [11] is Leishmania donovani. Description: Antimicrobial activity against Leishmania donovani K111 promastigote. The following applies: read-out: ED50 (the source's name).
The test system of experiment [12] is Leishmania donovani. Description: Decrease in LdRoS3 gene expression in Leishmania donovani K131 by RT-PCR method. The gist of the method: as §1
Experiment [13] has as its system Leishmania donovani. Description: Decrease in LdRoS3 gene expression in Leishmania donovani K80 by RT-PCR method. The method in brief: as §1
In experiment [14] the test system is Leishmania donovani. As to the kind of experiment: Decrease in LdMT gene expression in Leishmania donovani K80 by RT-PCR method. The gist of the method:
as §1

In experiment [15] the test system is Leishmania donovani. Description: Antimicrobial activity against Leishmania donovani K135 promastigote. The following applies: read-out: ED50 (the source's name).
Experiment [16] deals with Leishmania donovani. As to the kind of experiment: Decrease in LdRoS3 gene expression in Leishmania donovani K435 by RT-PCR method. The method in brief: as §1
Experiment [17] deals with Leishmania donovani. As to the kind of experiment: Antimicrobial activity against Leishmania donovani K131 amastigote. The following applies: read-out: ED50 (the source's name).
For experiment [18], the system named is Leishmania donovani. As to the kind of experiment: Decrease in LdMT gene expression in Leishmania donovani K111 by RT-PCR method. The method in brief: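 LdMT transcript levels were measured by real-time RT-PCR with SYBR green and analysed by the 2−ΔΔCt method. They are expressed as an expression index, the ratio relative to reference strain LdAG83, and are the mean of three independent experiments.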

For experiment [19], the system named is Leishmania donovani. As to the kind of experiment: Antimicrobial activity against Leishmania donovani K133 amastigote. The following applies: read-out: ED50 (the source's name).
The test system of experiment [20] is Leishmania donovani. Description: Antimicrobial activity against Leishmania donovani K435 promastigote. The following applies: read-out: ED50 (the source's name).
Experiment [21] concerns Leishmania donovani. As to the kind of experiment: Antimicrobial activity against Leishmania donovani K149 amastigote. The following applies: read-out: ED50 (the source's name).
The subject of experiment [22] is Leishmania donovani. Description: Antimicrobial activity against Leishmania donovani K429 amastigote. The following applies: read-out: ED50 (the source's name).

≈ marks a conversion by molar mass, not a printed value.

With `CCCCCCCCCCCCCCCCOP(=O)([O-])OCC[N+](C)(C)C` [MILTEFOSINE], the EC50 turned out to be 1.32 µg/mL (≈ 3.24 µM) in experiment [1]; 1.26 µg/mL (≈ 3.09 µM) in experiment [6]; 0.53 µg/mL (≈ 1.3 µM) in experiment [9]; 2.02 µg/mL (≈ 4.96 µM) in experiment [10]; 0.47 µg/mL (≈ 1.15 µM) in experiment [11]; 0.86 µg/mL (≈ 2.11 µM) in experiment [15]. Also, the EC50 in [17] came out at 0.51 µg/mL (≈ 1.25 µM); in experiment [19], 0.93 µg/mL (≈ 2.28 µM); in experiment [20], 1.16 µg/mL (≈ 2.85 µM); in experiment [21] it was 1.57 µg/mL (≈ 3.85 µM); in experiment [22], 1.24 µg/mL (≈ 3.04 µM). Further, the “fold change (FC)” value was 8.85 in [2]; 4.52 in experiment [3]; 55.55 in [4]; 1.88 in [5]; 1.38 in experiment [7]; 7.63 in experiment [8]. The “fold change (FC)” value in experiment [12] amounted to 11.1; in experiment [13] it was 1.71; in experiment [14], 1.24; in experiment [16], 4.76; in experiment [18], 3.4.
